The text below walks through data of ChEMBL document CHEMBL1158955, “Biologically active metabolites from Xenorhabdus spp., Part 1. Dithiolopyrrolone derivatives with antibiotic activity” (1991).

Values after ≈ are worked out from the molar mass of the structure shown. Some results are limits rather than exact numbers.

The subject of one experiment is Pseudomonas aeruginosa. Description: Antimicrobial activity against Pseudomonas aeruginosa BTA 429 after 18 hrs by broth dilution method. It counts as functional. Conditions: BTA 429, 18 h. The essentials: (§1)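 Broth dilution in TS broth in 24-well dishes. Compound dissolved in DMSO and diluted from a starting concentration of 2.5%. Inocula were grown from fresh TS agar plates in TS broth at 37° to A525 0.5, then diluted 10^-4. Incubation was 37° for 18 h. Turbidity was read by eye and confirmed by plating onto TS agar. MIC is the last dilution giving ≤20 colonies.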
On the technique in general: In broth dilution the organism is exposed to a series of concentrations in liquid medium.

For experiment [1], the system named is Helicoverpa punctigera. Description: Insecticidal activity in Heliothis punctigera assessed as mortality by larval feeding assay. It counts as functional. Put shortly:
(§2)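 Artificial diet set in 24-well plates to 1 cm depth; 30 μl of test material in DMSO spread over the surface, with DMSO-only controls. After drying, one first-instar Heliothis punctigera larva placed per well, 16 wells per dose, and each well closed with a polypropylene ball. Held 7 days at 28°, then scored for mortality and survivors weighed; LC50 derived by probit analysis.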

A further experiment has as its system Bacillus cereus. As to the kind of experiment: Antimicrobial activity against Bacillus cereus BTA 432 after 18 hrs by broth dilution method. It counts as functional. To be noted: BTA 432, 18 h. The essentials:
as §1

Another experiment deals with Candida albicans. Description: Antimicrobial activity against Candida albicans ATCC 10231 after 18 hrs by broth dilution method. It counts as functional. To be noted: ATCC 10231, 18 h. Put shortly: as §1
In a further experiment the test system is Staphylococcus aureus. As to the kind of experiment: Antimicrobial activity against Staphylococcus aureus ATCC 6538P after 18 hrs by broth dilution method. The experiment is classed as functional. The essentials:
as §1

Another experiment concerns Micrococcus luteus. Description: Antimicrobial activity against Micrococcus luteus BTA 433 after 18 hrs by broth dilution method. The experiment is classed as functional. To be noted: BTA 433, 18 h. Put shortly: as §1
A further experiment has as its system Streptococcus pyogenes. As to the kind of experiment: Antimicrobial activity against Streptococcus pyogenes IMR-RNSH after 18 hrs by broth dilution method. It counts as functional. Put shortly: as §1
Experiment [2] has as its system Helicoverpa punctigera. Description: Insecticidal activity in Heliothis punctigera assessed as mortality at 150 ug.cm'-2 by larval feeding assay. It counts as functional. Put shortly:
as §2

Experiment [3] has as its system Helicoverpa punctigera. Description: Insecticidal activity in Heliothis punctigera assessed as mortality at 37.5 ug.cm'-2 by larval feeding assay. The experiment is classed as functional. Put shortly:
as §2

Another experiment deals with Proteus mirabilis. Description: Antimicrobial activity against Proteus mirabilis BTA 585 after 18 hrs by broth dilution method. The experiment is classed as functional. Conditions: BTA 585, 18 h. Put shortly:
as §1

A further experiment relates to Salmonella typhimurium. Description: Antimicrobial activity against Salmonella Typhimurium BTA 438 after 18 hrs by broth dilution method. To be noted: Salmonella enterica, BTA 438, 18 h. It counts as functional, Salmonella enterica subsp. enterica serovar Typhimurium. Put shortly:
as §1

For the next experiment, the system named is Shigella sonnei. Description: Antimicrobial activity against Shigella sonnei BTA 431 after 18 hrs by broth dilution method. The experiment is classed as functional. Conditions: BTA 431, 18 h. The essentials:
as §1

A further experiment has as its system Escherichia coli. As to the kind of experiment: Antimicrobial activity against Escherichia coli K88 BTA 430 after 18 hrs by broth dilution method. The experiment is classed as functional. Conditions: K88 BTA 430, 18 h. The essentials:
as §1

Experiment [4] concerns Helicoverpa punctigera. As to the kind of experiment: Insecticidal activity in Heliothis punctigera assessed as weight reduction at 37.5 ug.cm'-2 relative to control. It counts as functional. Details: scale not given: the % may be the effect or the level left. The essentials: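 Diet-surface feeding test. Molten artificial diet was poured 1 cm deep in 24-well plates, and test material in DMSO (30 μl) was spread on the surface; controls got DMSO only. Once dry, one first-instar H. punctigera larva was placed per well (16 wells per dose) and the well was capped. After 7 days at 28°, mortality was scored and surviving larvae were weighed.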

Regarding `CC(C)CCCC(=O)Nc1c2sscc-2[nH]c1=O` [XENORHABDIN 2], the MIC (in general, the lowest concentration that inhibits growth of the organism) against Pseudomonas aeruginosa is more than 100 µg/mL; against Bacillus cereus, 3.13 µg/mL (≈ 11 µM); with Candida albicans, more than 100 µg/mL; against Staphylococcus aureus, 20 µg/mL (≈ 70.3 µM); against Micrococcus luteus, 0.156 µg/mL (≈ 0.549 µM); against Streptococcus pyogenes it was 1.25 µg/mL (≈ 4.4 µM). The MIC against Proteus mirabilis, in the experiment on Salmonella typhimurium, in the experiment with Shigella sonnei and with Escherichia coli was more than 100 µg/mL in each case. Also, the LC50 in the experiment with Helicoverpa punctigera [1] stood at 59.5 ug.cm'-2. Also, the Activity with Helicoverpa punctigera [2] was 100%; with Helicoverpa punctigera [3], 18.8%; with Helicoverpa punctigera [4], 64.7%.
